# Compound activity as filed in PubChem BioAssay.
# GASC1 inh: inhibitors of GASC-1 (KDM4C) histone demethylase, primary screen, biochemical, single concentration HTS. GST-KDM4C 2-372, H3K9me3 peptide, LANCE TR-FRET. inhibition, % at 12.5 µM. hit rate 0.15% among 96,000. AID 720574, 2013;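 active means mean replicate inhibition above about 25%, with at least 55% of replicates also reaching it, limit read from the data, passing the limit was not always enough; inconclusive means only one of those two conditions met; inactive means neither condition met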
#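 reagent = H3K9me3 peptide substrate, Fe(II), 2-oxoglutarate | system = GST-tagged GASC-1 (JMJD2C) catalytic fragment, aa 2-372 | amount = enzyme final amount 10 nM | read-out = Fall in 671/618 emission ratio as inhibition | medium = HEPES buffer, pH 7.5, plus ascorbate | schedule = 30 min reaction, 60 min detection, RT | measured by = LANCE TR-FRET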
# IDH1 mut inh: inhibitors of IDH1 R132H reductase, primary screen, biochemical, plate reader, single point; diaphorase/resazurin fluorescence, 60 min; inhibition, % at 10 µM; Isocitrate dehydrogenase [NADP] cytoplasmic (Homo sapiens), O75874; AID 624101, 2012; hit rate 0.18% among 70,000; in the data active means inhibition above about 34%; inconclusive means no clear call, values can overlap the other calls; inactive means below about 11%;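 further: 0% = DMSO and 100% = no enzyme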
# Target sequence (O75874 whole entry R132H): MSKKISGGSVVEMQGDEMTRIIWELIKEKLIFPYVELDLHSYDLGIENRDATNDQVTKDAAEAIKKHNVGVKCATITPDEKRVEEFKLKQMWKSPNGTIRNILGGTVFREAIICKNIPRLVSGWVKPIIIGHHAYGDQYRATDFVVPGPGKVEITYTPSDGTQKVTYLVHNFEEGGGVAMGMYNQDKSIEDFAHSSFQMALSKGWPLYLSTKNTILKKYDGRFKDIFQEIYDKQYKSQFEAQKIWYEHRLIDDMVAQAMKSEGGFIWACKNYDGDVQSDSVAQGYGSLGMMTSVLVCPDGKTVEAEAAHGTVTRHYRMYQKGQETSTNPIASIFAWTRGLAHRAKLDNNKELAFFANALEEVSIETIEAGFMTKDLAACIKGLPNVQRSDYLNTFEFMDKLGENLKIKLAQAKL
# Pf Dd2 inh: P. falciparum Dd2 growth inhibitors, primary screen, SYBR Green fluorescence, single dose replicates; 72 h; active compounds read low; activity change, % at 10 µM; hit rate 2.3% among 94,000; AID 1159554, 2015; in the data active means activity change below about -80%; inconclusive means no clear call, values can overlap the other calls
# T cruzi growth-1: T. cruzi intracellular proliferation inhibitors, primary screen, cell-based, beta-gal Tulahuen parasites, NIH3T3 host, luminescence | T. cruzi beta-gal in NIH3T3, GalScreen luminescence, 90 h | inhibition, % at 8.34 µM | hit rate 5.9% among 77,000;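 active means mean inhibition above about 93%, with at least 55% of replicates each passing it, limit read from the data, passing the limit was not always enough; inconclusive means only one of those two conditions holds; inactive means neither condition holds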
# T cruzi growth-2: T. cruzi intracellular proliferation inhibitors, confirmation, cell-based, NIH3T3 host, beta-gal parasite, luminescence, cherry-pick; shares compounds with T cruzi growth-1; T. cruzi beta-gal in NIH3T3, GalScreen luminescence, 90 h; inhibition, % at 8.35 µM; hit rate 72% among 5,600; AID 651739, 2012;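 active means mean replicate inhibition above about 95% and at least 55% of replicates individually reaching it, limit read from the data; inconclusive means only one of the two criteria is met; inactive means neither criterion is met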
# T cruzi growth-3: inhibitors of intracellular T. cruzi replication, confirmation, NIH3T3 host cells, beta-gal parasites, cherry-pick, set 2; shares compounds with T cruzi growth-1; T. cruzi beta-gal in NIH3T3, GalScreen luminescence, 90 h; inhibition, % at 2.09 µM; hit rate 21% among 5,600; AID 651740, 2012;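 active means mean inhibition above about 95%, with at least 55% of replicates also reaching it, limit read from the data; inconclusive means meets just one of the two conditions; inactive means meets neither condition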;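 further: plate controls were neutral control median for no effect and positive control median for full effect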
# NIH3T3 tox: cytotoxicity in mouse NIH/3T3 fibroblasts, confirmation, cytotoxicity control for T. cruzi proliferation inhibitor project, cell-based, cherry-pick, single point. shares compounds with T cruzi growth-1. NIH/3T3 viability, CellTiter-Glo ATP luminescence, 90 h. cytotoxicity (signal decrease), % at 8.35 µM. hit rate 14% among 5,600;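 active means mean signal decrease across replicates above about 35% based on untreated-well scatter, with enough replicates individually passing, limit read from the data; inconclusive means no rule stated though some were filed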;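 further: 0% = median of neutral control wells and 100% = median of positive control wells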
# NIH3T3 tox 2: NIH/3T3 fibroblast cytotoxicity, confirmation, cytotoxicity control, cell-based, cherry-pick, single point, set 2; shares compounds with T cruzi growth-1; NIH/3T3 viability, CellTiter-Glo ATP luminescence, 90 h; inhibition, % at 24.9 µM; hit rate 56% among 5,600; AID 651744, 2012;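 active means mean loss of cell viability signal at or above a set limit, and enough replicates individually reaching it; inconclusive means meets only the mean limit or only the replicate share; inactive means meets neither condition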;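 further: 0% = median of neutral control wells and 100% = median of positive control wells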
# An asterisk follows results filed as active; ? = inconclusive; . = not tested or not shown. Compounds with a hit are over-represented: about 5.8% of the library has one in this group of screens.
SMILES,GASC1 inh,IDH1 mut inh,Pf Dd2 inh,T cruzi growth-1,T cruzi growth-2,T cruzi growth-3,NIH3T3 tox,NIH3T3 tox 2
Cc1sc2nc(SCC(=O)Nc3ccc4c(c3)OCCO4)n(-c3ccccc3)c(=O)c2c1C,.,0,.,.,.,.,.,.
Cc1ccc(S(=O)(=O)N(C)C[C@H]2OCCCC[C@H](C)Oc3ccc(NC(=O)Nc4ccc(F)cc4)cc3C(=O)N([C@H](C)CO)C[C@H]2C)cc1,0,1,?,.,.,.,.,.
C[C@@H]1CN([C@@H](C)CO)C(=O)c2cc(NC(=O)NC3CCCCC3)ccc2O[C@H]1CN(C)Cc1ccc(Cl)c(Cl)c1,0,6,3,?,111*,43,8,3
C[C@@H]1CN([C@@H](C)CO)S(=O)(=O)c2ccc(-c3ccncc3)cc2O[C@@H]1CN(C)C(=O)Nc1ccc(C(F)(F)F)cc1,-5,1,-9,?,108*,85,23,67*
C[C@@H]1CN([C@@H](C)CO)C(=O)c2cc(C#Cc3ccccc3F)cnc2O[C@@H]1CN(C)S(=O)(=O)c1ccccc1F,-5,-3,-61,98*,95*,80,56*,61*
Cc1ccc(S(=O)(=O)N(C)C[C@H]2OCCCC[C@@H](C)Oc3ccc(NC(=O)NC4CCCCC4)cc3C(=O)N([C@@H](C)CO)C[C@H]2C)cc1,-1,.,-55,100*,108*,31,-6,-54
C[C@@H]1CN([C@H](C)CO)C(=O)c2cccc(NC(=O)Nc3ccc(C(F)(F)F)cc3)c2O[C@@H]1CN(C)Cc1ccc(Oc2ccccc2)cc1,0,.,-33,120*,97*,98*,29,104*
COc1ccc(CN(C)C[C@@H]2OCCCC[C@H](C)Oc3ccc(NC(=O)Nc4ccc(F)cc4)cc3C(=O)N([C@H](C)CO)C[C@@H]2C)cc1,0,0,-20,65,.,.,.,.
CC(C)CC#Cc1ccc([C@@H]2[C@H]3CN(S(=O)(=O)Cc4ccccc4)CCCCN3[C@H]2CO)cc1,5,.,-57,104*,99*,105*,24,106*
Cc1noc(C)c1S(=O)(=O)N(C)C[C@H]1OCCCC[C@@H](C)Oc2ccc(NC(=O)Nc3ccc4c(c3)OCO4)cc2C(=O)N([C@H](C)CO)C[C@@H]1C,1,0,0,103*,?,13,26,45*
COc1ccc(S(=O)(=O)Nc2ccc3c(c2)C(=O)N([C@@H](C)CO)C[C@H](C)[C@@H](CN(C)S(=O)(=O)c2ccc(OC)cc2)OCCCC[C@H](C)O3)cc1,-3,2,-78,?,104*,53,19,-2
CC(C)CC#Cc1cnc2c(c1)C(=O)N([C@H](C)CO)C[C@H](C)[C@H](CN(C)S(=O)(=O)c1cccs1)O2,-4,1,-36,41,.,.,.,.
C[C@@H]1CN([C@@H](C)CO)C(=O)Cc2cc(NC(=O)CCN3CCOCC3)ccc2O[C@H]1CN(C)C(=O)Nc1ccccc1,-3,-1,37,6,.,.,.,.
CC(C)CC#Cc1ccc2c(c1)O[C@H](CN(C)Cc1cccnc1)[C@@H](C)CN([C@@H](C)CO)S2(=O)=O,1,22,.,100*,93,102*,13,104*
Cc1noc(C)c1S(=O)(=O)N(C)C[C@@H]1OCCCC[C@H](C)Oc2ccc(NS(=O)(=O)c3ccc(F)cc3)cc2C(=O)N([C@H](C)CO)C[C@@H]1C,0,5,-38,108*,100*,32,-3,25
C[C@H](CO)N1C[C@H](C)[C@H](CN(C)C(=O)NC2CCCCC2)OCCCC[C@H](C)Oc2ccc(N(C)C)cc2C1=O,10,.,-52,111*,52,20,-19,-37
C/C=C/c1ccc(C2[C@@H]3CN(C(=O)Nc4ccc5c(c4)OCO5)C[C@H]2N3)cc1 (stereo not given in full),4,.,-37,.,.,.,.,.
C[C@@H]1CN([C@H](C)CO)C(=O)c2cccc(NC(=O)CCCCCC(=O)Nc3ccccc3N)c2O[C@H]1CN(C)S(=O)(=O)c1cccs1,0,0,-48,.,.,.,.,.
Cc1ccc(S(=O)(=O)N(C)C[C@H]2OCCCC[C@@H](C)Oc3ccc(NS(=O)(=O)c4cccs4)cc3C(=O)N([C@H](C)CO)C[C@@H]2C)cc1,0,-1,-16,46,.,.,.,.
C[C@H]1CN([C@@H](C)CO)S(=O)(=O)c2ccc(C#CC3CC3)cc2O[C@H]1CN(C)C(=O)C1CCCCC1,1,.,-38,100*,106*,84,13,51*
COCC#Cc1ccc([C@H]2[C@@H](CO)N3CCCCN(S(=O)(=O)c4ccccc4C)C[C@H]23)cc1,-2,.,-62,98*,98*,70,17,107*
Cc1ccc(S(=O)(=O)Nc2ccc3c(c2)C(=O)N([C@H](C)CO)C[C@H](C)[C@H](CN(C)C(=O)Nc2ccc(C(F)(F)F)cc2)OCCCC[C@H](C)O3)cc1,0,.,-22,101*,101*,116*,-15,-1
C[C@@H]1CN([C@H](C)CO)C(=O)c2cc(NS(=O)(=O)c3ccc(Cl)cc3)ccc2O[C@@H](C)CCCCO[C@H]1CN(C)C(=O)Nc1ccc(C(F)(F)F)cc1,3,5,-68,86,.,.,.,.
COc1ccc(CN(C)C[C@@H]2OCCCC[C@H](C)Oc3ccc(NC(=O)Nc4ccc(OC)cc4)cc3C(=O)N([C@H](C)CO)C[C@H]2C)cc1,.,.,-50,67,.,.,.,.
O=C(C1CCC1)N1CCCCN2[C@@H](CO)[C@H](c3ccc(-c4ccncc4)cc3)[C@@H]2C1,5,.,-1,?,102*,88,15,?
CC(Oc1ccc(-c2ccccc2)cc1)C(=O)Nc1ccccc1[N+](=O)[O-] (stereo not given),.,6,.,.,.,.,.,.
Cc1c(Cl)cccc1NC(=O)CN(c1ccc(I)cc1)S(C)(=O)=O,.,1,.,.,.,.,.,.
C[C@H](CO)N1C[C@H](C)[C@@H](CN(C)Cc2ccc3c(c2)OCO3)Oc2ccc(N(C)C)cc2CC1=O,1,-2,-7,133*,105*,90,25,31*
CC(C)NC(=O)N1[C@H](C#N)[C@@H](c2ccc(C#CC3CCCC3)cc2)[C@@H]1CO,-2,.,-44,99*,106*,70,7,-21
